{"source": "paper PMC4752335", "about": "(European journal of medicinal chemistry, 2015)", "key": {"ovine COX-1": {"molecular_target": "T1, ovine COX-1 (Ovis aries, UniProt P05979)", "T1 sequence (P05979 25-600)": "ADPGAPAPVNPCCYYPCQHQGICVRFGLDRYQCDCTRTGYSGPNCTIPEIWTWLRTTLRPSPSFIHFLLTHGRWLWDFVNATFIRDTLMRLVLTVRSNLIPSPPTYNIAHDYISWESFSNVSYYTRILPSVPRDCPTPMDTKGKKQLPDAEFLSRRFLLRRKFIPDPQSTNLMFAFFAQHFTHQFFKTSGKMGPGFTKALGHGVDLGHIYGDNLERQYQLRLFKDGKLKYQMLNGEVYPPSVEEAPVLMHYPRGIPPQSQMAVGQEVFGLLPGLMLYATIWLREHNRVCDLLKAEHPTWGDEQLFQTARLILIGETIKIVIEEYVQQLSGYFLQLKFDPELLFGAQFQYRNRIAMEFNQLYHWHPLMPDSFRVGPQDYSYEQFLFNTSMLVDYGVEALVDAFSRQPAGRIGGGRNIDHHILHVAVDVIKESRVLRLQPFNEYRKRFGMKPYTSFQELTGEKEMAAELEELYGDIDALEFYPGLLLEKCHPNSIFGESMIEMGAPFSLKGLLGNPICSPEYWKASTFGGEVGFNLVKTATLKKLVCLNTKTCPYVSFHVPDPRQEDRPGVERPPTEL", "assay": "In vitro COX assay", "assay_type": "biochemical", "settings": "for increase in potency toward COX-1: compared to 10a; for decrease in potency toward COX-1: compared to 10r"}, "rat brain FAAH": {"molecular_target": "T2, rat brain FAAH (Rattus norvegicus, UniProt P97612)", "T2 sequence (P97612 1-579)": "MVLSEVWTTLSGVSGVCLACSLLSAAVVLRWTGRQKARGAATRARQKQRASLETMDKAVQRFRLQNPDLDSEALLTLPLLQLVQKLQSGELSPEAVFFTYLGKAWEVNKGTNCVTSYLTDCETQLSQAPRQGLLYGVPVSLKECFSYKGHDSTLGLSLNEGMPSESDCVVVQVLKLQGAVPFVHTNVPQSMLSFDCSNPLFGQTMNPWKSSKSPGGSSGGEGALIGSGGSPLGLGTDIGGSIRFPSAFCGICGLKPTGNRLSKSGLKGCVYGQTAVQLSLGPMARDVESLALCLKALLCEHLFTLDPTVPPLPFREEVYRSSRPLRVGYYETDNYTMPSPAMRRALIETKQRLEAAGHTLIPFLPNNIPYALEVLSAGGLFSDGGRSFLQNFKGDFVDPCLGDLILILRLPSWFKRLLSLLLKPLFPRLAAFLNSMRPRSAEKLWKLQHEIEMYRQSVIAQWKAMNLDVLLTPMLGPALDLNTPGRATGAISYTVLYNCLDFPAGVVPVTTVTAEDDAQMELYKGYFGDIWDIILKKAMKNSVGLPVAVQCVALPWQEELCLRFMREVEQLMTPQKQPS", "assay": "In vitro rat FAAH radiometric assay", "assay_type": "biochemical"}, "[1]": {"tested_on": "panel of >90 biologically relevant receptors, enzymes and ion channels", "settings": "cited from earlier work"}, "mouse models of IBD": {"tested_on": "mouse models of IBD", "settings": "cited from earlier work"}, "FAAH and COX": {"tested_on": "FAAH and COX", "settings": "mice; cited from earlier work"}, "human recombinant COX-2": {"molecular_target": "T3, human recombinant COX-2 (Homo sapiens, UniProt P35354)", "T3 sequence (P35354 18-604)": "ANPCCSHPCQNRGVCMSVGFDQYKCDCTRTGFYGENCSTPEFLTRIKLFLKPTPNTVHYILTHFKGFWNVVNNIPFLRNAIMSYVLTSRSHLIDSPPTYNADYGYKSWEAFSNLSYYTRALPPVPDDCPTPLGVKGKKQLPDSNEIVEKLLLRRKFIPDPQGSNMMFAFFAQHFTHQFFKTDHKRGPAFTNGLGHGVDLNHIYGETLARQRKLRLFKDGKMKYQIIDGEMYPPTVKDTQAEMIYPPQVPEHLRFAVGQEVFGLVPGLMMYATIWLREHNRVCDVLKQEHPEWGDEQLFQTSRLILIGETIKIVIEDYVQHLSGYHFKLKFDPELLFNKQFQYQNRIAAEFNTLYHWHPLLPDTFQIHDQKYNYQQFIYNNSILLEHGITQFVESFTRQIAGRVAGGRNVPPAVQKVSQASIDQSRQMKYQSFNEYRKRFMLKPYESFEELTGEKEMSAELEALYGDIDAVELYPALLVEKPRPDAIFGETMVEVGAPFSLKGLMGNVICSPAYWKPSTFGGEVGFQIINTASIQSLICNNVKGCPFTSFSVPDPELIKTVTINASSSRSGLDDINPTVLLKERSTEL", "assay": "In vitro COX assay", "assay_type": "biochemical", "settings": "compared to 10r"}, "[2]": {"tested_on": "panel of >90 biologically relevant receptors, enzymes and ion channels", "assay": "Off-target panel of >90 biologically relevant targets", "settings": "Table S1"}, "[3]": {"tested_on": "COX products (6-keto-PGF1α, TXB2) and FAAH substrate OEA in plasma", "assay_type": "in vivo", "settings": "mice, 1 mg/kg intravenous, 1 h, vs vehicle", "method_in_brief": "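Mice, randomised in groups of 6 and handled blind, were decapitated under anaesthesia 1 h after a 1 mg/kg intravenous dose. Heparinised cardiac blood (0.3 mL) was spun at 2000×g for 30 min to give plasma. OEA was extracted with cold acetone containing [²H₄]-OEA and quantified by LC/MS (MRM) against a 1 nM–10 µM calibration curve. 6-keto-PGF1α and […] were measured by ELISA kit. Values are mean ± s.e.m. (n=6), compared with vehicle by two-tailed Student's t test.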"}}}
{"smiles": "CC(C(=O)O)c1ccc(-c2cccc(OC(=O)NC3CCC3)c2)c(F)c1", "note": "(racemic) [Compound 10c, (±)-2-[4-[3-(cyclobutylcarbamoyloxy)phenyl]-3-fluoro-phenyl]propanoic acid]", "values": [{"measurement": "increase in potency toward COX-1", "setting": "ovine COX-1", "result": 10, "unit": "fold"}, {"measurement": "loss in potency against FAAH", "setting": "rat brain FAAH; compared to 10a", "result": 10, "unit": "fold"}]}
{"smiles": "CC(C(=O)O)c1ccc(-c2cccc(OC(=O)NCC3CCCCC3)c2)c(F)c1", "note": "(racemic) [Compound 10e, (±)-2-[4-[3-(cyclohexylmethylcarbamoyloxy)phenyl]-3-fluoro-phenyl]propanoic acid]", "values": [{"measurement": "increase in potency toward COX-1", "setting": "ovine COX-1", "result": 10, "unit": "fold"}, {"measurement": "increase in potency toward FAAH", "setting": "rat brain FAAH; compared to 10a", "result": 23, "unit": "fold"}]}
{"smiles": "CC(C(=O)O)c1ccc(-c2cccc(OC(=O)NCCC3CCCCC3)c2)c(F)c1", "note": "(racemic) [Compound 10f, (±)-2-[4-[3-(2-cyclohexylethylcarbamoyloxy)phenyl]-3-fluoro-phenyl]propanoic acid]", "values": [{"measurement": "increase in potency toward COX-1", "setting": "ovine COX-1", "result": 50, "unit": "fold"}, {"measurement": "increase in potency toward FAAH", "setting": "rat brain FAAH; compared to 10a", "result": 400, "unit": "fold"}]}
{"smiles": "CC(C(=O)O)c1ccc(-c2cccc(OC(=O)NCc3ccccc3)c2)c(F)c1", "note": "(racemic) [Compound 10j, (±)-2-[4-[3-(benzylcarbamoyloxy)phenyl]-3-fluoro-phenyl]propanoic acid]", "values": [{"measurement": "increase in potency toward FAAH", "setting": "rat brain FAAH; compared to 10i", "result": 10, "unit": "fold"}]}
{"smiles": "CCCCCCNC(=O)Oc1cccc(-c2ccc(C(C)C(=O)O)cc2F)c1", "note": "(racemic) [Compound 10r, (±)-2-[3-fluoro-4-[3-(hexylcarbamoyloxy)phenyl]phenyl]propanoic acid]", "values": [{"measurement": "off-target activities on a panel of >90 biologically relevant targets", "setting": "[1]", "result": "no off-target activities"}, {"measurement": "anti-inflammatory effects in mouse models of IBD", "setting": "mouse models of IBD", "result": "profound anti-inflammatory effects"}, {"measurement": "COX-dependent gastric toxicity", "setting": "mouse models of IBD; mouse", "result": "without causing COX-dependent gastric toxicity"}, {"measurement": "engagement of intended targets after oral administration", "setting": "FAAH and COX", "result": "effectively engages its intended targets"}]}
{"smiles": "CCCCCCNC(=O)Oc1cccc(-c2ccc(C(C)CO)cc2F)c1", "note": "(racemic) [Compound 12, (±)-[3-[2-fluoro-4-(2-hydroxy-1-methyl-ethyl)phenyl]phenyl] N-hexylcarbamate]", "values": [{"measurement": "decrease in potency toward COX-1", "setting": "ovine COX-1", "result": 100, "unit": "fold"}, {"measurement": "increase in potency toward FAAH", "setting": "rat brain FAAH; compared to 10r", "result": 10, "unit": "fold"}]}
{"smiles": "CCCCCCNC(=O)Oc1ccccc1-c1ccc(C(C)C(=O)O)cc1F", "note": "(racemic) [Compound 15a, (±)-2-[3-fluoro-4-[2-(hexylcarbamoyloxy)phenyl]phenyl]propanoic acid]", "values": [{"measurement": "decrease in potency toward COX-1", "setting": "ovine COX-1", "result": 60, "unit": "fold"}, {"measurement": "decrease in potency toward FAAH", "setting": "rat brain FAAH; compared to 10r", "result": 70, "unit": "fold"}]}
{"smiles": "CCCCCCNC(=O)Oc1cccc(-c2ccc(C(C)C(=O)O)cc2C(F)(F)F)c1", "note": "(racemic) [Compound 29c, (±)-2-[4-[3-(hexylcarbamoyloxy)phenyl]-3-(trifluoromethyl)phenyl]propanoic acid]", "values": [{"measurement": "increase in potency toward FAAH", "setting": "rat brain FAAH; compared to 10r", "result": 6, "unit": "fold"}, {"measurement": "increase in potency toward COX-2", "setting": "human recombinant COX-2", "result": 2, "unit": "fold"}]}
{"smiles": "CCCCCCNC(=O)Oc1cccc(-c2ccc(C(C)C(=O)O)cc2)c1", "note": "(racemic) [Compound 29e, (±)-2-[4-[3-(hexylcarbamoyloxy)phenyl]phenyl]propanoic acid]", "values": [{"measurement": "increase in potency toward FAAH", "setting": "rat brain FAAH; compared to 10r", "result": 10, "unit": "fold"}]}
{"smiles": "CCCCCCNC(=O)Oc1cccc(-c2ccc([C@H](C)C(=O)O)cc2F)c1", "note": "[(+)-10r, (+)-2-[3-fluoro-4-[3-(hexylcarbamoyloxy)phenyl]phenyl]propanoic acid]", "values": [{"measurement": "off-target activities on a panel of >90 biologically relevant receptors, enzymes (including NAAA) and ion channels", "setting": "[2]", "result": "no off-target activities"}, {"measurement": "plasma level of 6-keto-PGF1α (stable metabolite of prostacyclin)", "setting": "[3]", "result": "lowered"}, {"measurement": "plasma level of TXB2 (stable metabolite of TXA2)", "setting": "[3]", "result": "lowered"}, {"measurement": "plasma level of the FAAH substrate OEA", "setting": "[3]", "result": "increased"}]}
{"smiles": "CCCCCCNC(=O)Oc1cccc(-c2ccc(CC(=O)O)cc2F)c1", "note": "[Compound 18b, 2-[3-fluoro-4-[3-(hexylcarbamoyloxy)phenyl]phenyl]acetic acid]", "values": [{"measurement": "decrease in potency toward COX-1", "setting": "ovine COX-1", "result": 180, "unit": "fold"}, {"measurement": "decrease in potency toward FAAH", "setting": "rat brain FAAH; compared to 10r", "result": 2, "unit": "fold"}]}
{"smiles": "CCCCCCNC(=O)Oc1cccc(-c2ccc(C(=O)O)cc2F)c1", "note": "[Compound 21c, 3-fluoro-4-[3-(hexylcarbamoyloxy)phenyl]benzoic acid]", "values": [{"measurement": "decrease in potency toward FAAH", "setting": "rat brain FAAH; compared to 10r", "result": 3, "unit": "fold"}]}
